Screening results deposited in PubChem by several laboratories.
FXIa inh – inhibitors of human coagulation factor XIa. P03951. AID 798. inhibition, % at 5 µM. 220,000 tested, 0.14% active. purified FXIa, Boc-Glu-Ala-Arg-AMC fluorogenic substrate;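 active = inhibition of at least 40%; inactive = inhibition below 40%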;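 note: fluorescence of freed AMC excited at 355 nm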
Target sequence (P03951 19-387 limits assumed): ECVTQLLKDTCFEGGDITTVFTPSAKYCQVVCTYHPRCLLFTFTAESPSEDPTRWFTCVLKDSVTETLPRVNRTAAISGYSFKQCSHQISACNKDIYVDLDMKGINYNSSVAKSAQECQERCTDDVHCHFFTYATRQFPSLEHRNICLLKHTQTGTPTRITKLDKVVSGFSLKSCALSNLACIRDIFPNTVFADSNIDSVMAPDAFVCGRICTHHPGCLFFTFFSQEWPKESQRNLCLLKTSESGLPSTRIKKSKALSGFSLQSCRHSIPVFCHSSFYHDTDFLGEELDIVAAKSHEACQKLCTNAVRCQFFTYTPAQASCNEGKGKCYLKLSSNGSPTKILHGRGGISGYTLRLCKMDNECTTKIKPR
Target sequence (P03951 388-625 limits assumed): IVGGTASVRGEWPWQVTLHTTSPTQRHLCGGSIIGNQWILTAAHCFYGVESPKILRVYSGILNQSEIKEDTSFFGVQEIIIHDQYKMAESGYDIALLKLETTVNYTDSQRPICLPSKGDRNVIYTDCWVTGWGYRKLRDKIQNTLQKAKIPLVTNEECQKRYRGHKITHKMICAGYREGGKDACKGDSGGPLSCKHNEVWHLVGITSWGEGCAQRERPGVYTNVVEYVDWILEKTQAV
m-calpain inh – blocks pig calpain II enzyme activity. purified calpain II, fluorogenic peptide substrate, 30 min. AID 1236. 220,000 tested, 0.37% active. inhibition, % at 16 µM;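 active = inhibition above about 50%, limit read from the data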
Thrombin inh – inhibitors of human thrombin; P00734; alpha-thrombin, Boc-VPR-AMC fluorogenic substrate cleavage; inhibition, % at 5 µM; 220,000 tested, 0.26% active; AID 1046;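 active = inhibition at or above 40%; inactive = inhibition below 40%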
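Test system: human alpha-thrombin protein / Dosing: one concentration per compound, 5 µM, with 0.2% DMSO / Medium: pH 7.5 Tris-saline with Tween 20 / Benchmarks: no-compound enzyme wells and no-enzyme blanks / Read-out basis: percent inhibition of thrombin substrate cleavage / Timing: reaction at room temperature / Measured by: fluorescence, ex 355 nm, em 460 nm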
FXIIa inh – blocks human coagulation factor XIIa protease activity; P00748; purified FXIIa, Boc-QGR-AMC fluorogenic substrate, 2 h; inhibition, % at 5 µM; 220,000 tested, 0.3% active; AID 800; in the data active = inhibition above about 40%
KLK5 inh – inhibitors of human kallikrein 5; 210,000 tested, 0.59% active; inhibition, % at 5 µM; Q9Y337; recombinant hK5, fluorogenic AMC substrate cleavage; AID 873;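 active = inhibition of 40% or more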
Numbers stand for hits; n = inactive; x = no result shown. In the library only some 1.4% were active in any assay of this set; here they are far more common.

SMILES | FXIa inh | m-calpain inh | Thrombin inh | FXIIa inh | KLK5 inh
O=C(Cn1nc(-c2ccc(Cl)cc2)c2ccccc2c1=O)NN1CCOCC1 | n | n | n | n | n
COC(=O)CC(NS(=O)(=O)c1cccs1)c1cccc2ccccc12 (stereo unspecified) | n | 60 | n | n | n
CCSc1nc2cc(OC)c(OC)cc2c(=O)n1CC | n | n | n | n | 65.9
C/C(Cn1cnc([N+](=O)[O-])n1)=N\NC(=O)c1ccc(O)cc1O | n | n | n | n | n
COc1ccc(N2CCCn3c2nc2c3c(=O)n(Cc3ccc(C)cc3)c(=O)n2C)c(OC)c1 | n | n | n | 53.7 | n
CCCCCCCCNC1=CC(=O)CC(C)(C)C1 | n | n | n | n | 50.0
COCCCNC(=O)CC1Oc2ccccc2NC1=O (stereo unspecified) | n | n | n | n | 56
CC(C)(C)NC(=O)c1cccc2c1OC(C)(C)C2 | n | n | n | n | n
Oc1ccc(/C=N/Nc2nc(-c3cccnc3)nc3ccccc23)c(O)c1 | 42.4 | n | n | n | n
COc1ccc(/C=C(\C#N)c2n[nH]c(Cn3cncn3)n2)cc1 | n | n | n | 48 | n
CC1(c2nnc(Cc3ccccc3)o2)CC(c2cccc(Cl)c2)=NO1 (stereo unspecified) | n | n | n | n | n
CCOC(=O)CN1N=C(/C=C/c2ccc(OCC)cc2)CCC1=O | n | n | n | n | n
CCN1C(=O)/C(=C\c2ccco2)C(C(=O)OC)=C1C | n | n | n | 43 | n
CCN(CC)C(=O)c1sc2c(c1C)c(=O)n(-c1ccc(C)c(C)c1)c(=O)n2CC(=O)NCC1CCCO1 (stereo unspecified) | n | n | n | n | n
O=C(NNc1ccc(Cl)cc1)c1c(F)cccc1Cl | n | n | n | n | n
COc1ccccc1CNC(=O)CSc1nc2ccccc2c(=O)n1CCCN1CCOCC1 | n | n | n | n | n
CCOC(=O)C1(C)C=C(Nc2cccc(OC)c2)C(=O)N1c1ccccc1 (stereo unspecified) | n | n | n | n | 44
COc1ccc(N(C(=O)CNC(=O)c2cccs2)C(C(=O)NCC2CCCO2)c2ccccc2)cc1OC (stereo unspecified) | n | n | n | n | n
Cc1ccc(Oc2ccc(C(=O)NCc3ccncc3)cc2)cc1 | n | 50.2 | n | n | n
CCc1ccc(OCc2n[nH]c(=S)n2Cc2ccccc2)cc1 | n | 53.8 | n | n | n
COc1cc(N2CCCC2)c(OC)cc1/C=C(/C#N)c1ccc(F)cc1 | n | n | n | n | n
O=C1CC(NNc2nc3ccccc3s2)C(=O)N1c1ccccc1 (stereo unspecified) | n | n | n | n | n
O=c1oc(-c2ccco2)nc2c1cnn2-c1ccccc1 | n | n | n | 48 | n
CN(CC(=O)Nc1ccc(C#N)cc1)Cc1ccc(Cl)cc1Cl | n | n | n | n | 52
CCOC(=O)c1ccccc1Oc1c(F)c(F)nc(NCCO)c1F | n | n | 42.1 | n | 42.0
SMILES | FXIa inh | m-calpain inh | Thrombin inh | FXIIa inh | KLK5 inh
Cn1c(-c2cccc(Br)c2)cnc1NCc1cccnc1 | n | n | n | n | n
Cn1c(SCC(=O)NC2CCCC2)nnc1-c1ccc(S(=O)(=O)N2CCOCC2)cc1 | n | n | 45 | n | n
O=C(NCc1ccco1)c1cccc(Nc2nc3ccc(Br)cc3[nH]2)c1 | n | 82 | n | n | n
O=C(Nc1ccccc1)Nc1cccc(C(F)(F)F)c1 | n | n | x | n | n
Cc1c(O)ccc(/C=N/Nc2nc(-c3cccnc3)nc3ccccc23)c1O | n | n | n | n | n
O=c1c(Cl)c(Cl)cnn1Cc1nnc(-c2ccc(Cl)cc2)o1 | n | n | n | n | n
Cc1onc(-c2ccccc2)c1C(=O)N(Cc1ccco1)Cc1cccs1 | 40.0 | n | n | n | n
CCOC(=O)CSC1=C(C#N)C(c2ccc(Cl)cc2)CC(=O)N1 (stereo unspecified) | n | n | n | n | 45.4
O=C(O)C1CCC(=O)N1C(=O)OCc1ccccc1 (stereo unspecified) | n | n | n | n | n
Cc1c(C(=O)NCc2cccnc2)sc2nc(-c3ccc(F)cc3)cn12 | n | 78 | n | n | n
CC(=O)c1c(C)[nH]c(C(=O)OCc2c(F)cccc2Cl)c1C | n | n | n | n | n
COc1ccc(C(C)C)cc1S(=O)(=O)Nc1ccncc1 | n | n | 46 | n | n
COc1ccc(S(=O)(=O)N2CCCC2C(=O)NCc2cccs2)cc1 (stereo unspecified) | n | n | n | n | 48
COc1cccc(CC(NC(C)=O)C(=O)NC2CCN(c3nnnn3-c3ccccc3)CC2)c1OC (stereo unspecified) | n | n | n | x | n
CC1=C(C(=O)OCC(C)C)C23C(=O)c4ccccc4C2(O1)OC(N)=C3C#N (stereo unspecified) | n | 59 | n | n | n
CSc1nc(Sc2ccc(Cl)cc2)c2ccccc2n1 | n | n | n | n | 62
Cn1nc(Cc2n[nH]c(=S)n2C)c2ccccc2c1=O | n | n | n | n | n
CCn1c(SCC(=O)O)nnc1-c1ccccc1OC | n | n | n | n | n
NNC(=S)Nc1ccc(S(=O)(=O)N2CCCCC2)cc1 | n | n | n | n | n
Cn1ncc(Cl)c1C(=O)N/N=C/c1cccc(OC2CSC2)c1 | n | n | n | n | n
CC(NS(C)(=O)=O)C(c1cccs1)N1CCN(c2ccc(F)cc2)CC1 (stereo unspecified) | n | n | n | n | n
CC(C)(C)c1ccc(Cn2nnc3c(=O)[nH]c(C4CCCN(C(=O)Cc5cccs5)C4)nc32)cc1 (stereo unspecified) | n | n | n | n | n
O=C(CCl)Nc1ccccc1C(=O)Nc1ccc2c(c1)OCO2 | n | n | n | n | 42
CC(C)Cn1c(N)c(C(=O)COC(=O)c2cccc(Cl)c2)c(=O)n(C)c1=O | n | 77.0 | n | n | n
CCc1nnc(NC(=O)CSc2ncc(-c3ccccc3)[nH]2)s1 | n | n | n | n | 63
SMILES | FXIa inh | m-calpain inh | Thrombin inh | FXIIa inh | KLK5 inh
Cc1cc(C)cc(OCC(=O)O/N=C(\N)c2ccccc2Cl)c1 | n | n | n | n | n
COc1cc(OC)cc(C(=O)Nc2ccc3c(c2)COC3=O)c1 | n | 60 | n | n | n
COC(=O)c1c(C(=O)OC)c(-c2ccc(Cl)cc2)n2c1CS(=O)(=O)C2 | n | n | n | n | n
COc1cc(/C=N/n2cnnc2)ccc1OC(=O)c1ccncc1 | n | n | n | n | n
Cc1ccc(S(=O)(=O)N(C)C)cc1NC(=S)N1CCCCC1CO (stereo unspecified) | n | n | n | n | n
O=C(CN(Cc1cccs1)C(=O)CNS(=O)(=O)c1ccccc1)NCc1ccco1 | n | n | n | n | 89.3
CCO[C@@H]1OC(C(=O)NCc2ccccc2)=C[C@H](c2ccc(Br)cc2)[C@H]1CCCO | n | n | n | n | n
CC(=O)N1CCC2(CC1)NC(=O)N(c1ccccc1)N2 | n | n | n | n | n
COc1cccc(-n2c(SCC(=O)Nc3ccc4c(c3)CCC4)nc3ccccc3c2=O)c1 | n | n | 53.8 | n | 44.6
O=[N+]([O-])c1cc(/C=N/O)ccc1N1CCCC1 | n | n | n | n | n
CC1(C)C2CC=C(/C=N/n3cnnc3)C1C2 (stereo unspecified) | n | n | n | 48.7 | n
O=C(O)c1cccc(Cn2c(Cl)c(/C=N/NC(=O)c3cc4ccccc4cc3O)sc2=O)c1 | n | 59 | n | n | n
COc1ccc(Cl)c(S(=O)(=O)N2CCCC2)c1 | n | n | n | n | 67.9
COC(=O)CC(NC(=O)c1ccco1)c1cccc2ccccc12 (stereo unspecified) | n | n | n | n | n
